Measurements: PubChem BioAssay
Records with an inconclusive call do not appear.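 The calls were made as follows, unless noted: active = viability increase at or above a cutoff of the median across tested compounds plus 3 SD (cut at about 8.5% in these data, passing the limit was not always enough); inconclusive = some gains above the cutoff, reason not given; inactive = the rest.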

What was measured:
[1] = OD615 S. cerevisiae growth inhibition, permissive medium, pilot counter-assay, permissive growth control for S. cerevisiae lifespan shortening project (AID 705;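 active = growth inhibition above 25% in both replicates, a cutoff set 3 SD above the mean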); settings: OD615, 24 h, at 10 µM, active compounds read high
In short: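 Material: engineered DeaD yeast; compound dosing: one dose 10 µM, DMSO 0.25% final; measure: yeast growth inhibition indicated by reduced 24 h OD615; detection: OD615 turbidity read; incubation: cells pre-grown 4 h, then 24 h compound exposure, 30 °C humidified; medium: permissive synthetic complete medium with raffinose and galactose carbon sources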

[2] = Restrictive medium S. cerevisiae growth inhibition, OD615, pilot screen of yeast lifespan reduction project, restrictive growth control (AID 706;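 active = growth inhibition above a set limit, 3 SD over mean compound inhibition, in both replicates, cut at about 43% in these data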;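 also: modified DeaD lifespan yeast strain shifted to restrictive glucose medium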); settings: OD615, 48 h, at 10 µM, active compounds read high
In short: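 material = engineered S. cerevisiae DeaD strain | medium = glucose-based CSMM-D restrictive medium | times = 4 h pre-incubation, 48 h exposure at 30 °C | technique = OD615 absorbance reading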

[3] = viability gain of MRP-1-high H69AR cells under doxorubicin, pilot screen, MRP-1 activator project, CellTiter-Glo, duplicate (AID 807); settings: H69AR viability with doxorubicin, CellTiter-Glo luminescence; at 10 µM; active compounds read high;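 also: compound pretreatment 18-22 h then 72 h combined with doxorubicin; 0% = doxorubicin alone and 100% = vehicle without doxorubicin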
[4] = growth suppression of beta-catenin knockout HCT116, pilot screen, human colon tumor cells (AID 823;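 active = cell viability at or below a set limit in both duplicate runs, the limit being the all-compound median minus 4 SD, cut at about 23% in these data, passing the limit was not always enough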;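 also: 0% = wells killed by 20 µM Hyamine and 100% = untreated DMSO cell wells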); settings: CellTiter-Glo, 60 h, at 10 µM, active compounds read low
[5] = growth suppression of PTEN-deleted HCT116, pilot screen, cell-based, HCT116 clonal line, CellTiter-Glo (AID 824;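 active = viability at or below 27.92% in each of two runs, the all-compound median minus 4 SD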;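 also: 0% = 20 µM Hyamine control and 100% = vehicle cell control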); settings: 60 h, at 10 µM, active compounds read low
[6] = inhibitors of the yeast RAM network, pilot screen, dse1pr::URA3 reporter, 5-FOA selection (AID 869;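 active = inhibition over a set limit, the all-compound mean plus 3 SD, in both replicate runs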;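 also: 0% = DMSO wells with no growth and 100% = 10 µM 1-NA-PP1 with full growth; RAM network block rescues cells from 5-FOA so hits raise OD615 growth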); settings: S. cerevisiae dse1pr::URA3 5-FOA growth, OD615, 2 d; at 10 µM; active compounds read high; strain carries analog-sensitive mutant Cbk1 kinase
[7] = RAM signaling pathway blockade in yeast – S. cerevisiae, Pdr1DBD-CYC8 efflux-inhibited sensitized strain, primary screen (AID 1298;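 active = RAM network inhibition above 8.4% in each of two replicates, 3 SD over the compound average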;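 also: 0% = DMSO untreated cells without growth and 100% = 10 µM 1-NA-PP1 full growth; higher means more yeast growth rescued from 5-FOA killing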); settings: S. cerevisiae cbk1-as DSE1-URA3 strain, 5-FOA growth OD615, 2 d; at 50 µM; active compounds read high

Cc1ccc(N)c(C(O)(C(F)(F)F)C(F)(F)F)c1
inactive: growth inhibition [1] -4.98% | growth inhibition [2] -2.67% | viability increase [3] 2.71% | viability [4] 105% | viability [5] 99.6% | inhibition [6] -0.695% | RAM network inhibition [7] 2.27%

CN(CC(=O)N1CCCCCC1)S(=O)(=O)c1cccc2cccnc12
inactive: growth inhibition [1] -6.24% | growth inhibition [2] -27% | viability increase [3] -4.51% | viability [4] 101% | viability [5] 82% | inhibition [6] 2.14% | RAM network inhibition [7] -1.18%

O=C(Cc1cc(=O)[nH]c(=O)[nH]1)N1CCN(C(=O)c2ccco2)CC1
inactive: growth inhibition [1] -10.2% | growth inhibition [2] -26.6% | viability increase [3] -2.96% | viability [4] 95.6% | viability [5] 95.6% | inhibition [6] 0.59% | RAM network inhibition [7] 1.53%

Cc1nc2ccccc2c(=O)n1NC(=O)c1c(O)c2ccccc2n(C)c1=O
inactive: growth inhibition [1] -5.41% | growth inhibition [2] 7.71% | viability increase [3] -2.45% | viability [4] 100% | viability [5] 99% | inhibition [6] 0.995% | RAM network inhibition [7] 0.88%

CC(=O)c1ccc(OCCCC(=O)NCC(c2ccco2)N(C)C)cc1 (configuration not stated)
inactive: growth inhibition [1] 4.54% | growth inhibition [2] -0.015% | viability increase [3] -4.73% | viability [4] 68.9% | viability [5] 85.3% | inhibition [6] 0.755% | RAM network inhibition [7] 1.98%

CN(C)C=NC(=O)/C(C#N)=C1\CCc2ccccc2N1
inactive: growth inhibition [1] -9.21% | growth inhibition [2] -2.15% | viability increase [3] -2.2% | viability [4] 95.2% | viability [5] 92.5% | inhibition [6] 0.705% | RAM network inhibition [7] 6.77%

Cc1cc(N=CC2=C(O)CC(C)(C)CC2=O)no1
inactive: growth inhibition [1] -11.7% | growth inhibition [2] -3.7% | viability increase [3] 0.49% | viability [4] 93.2% | viability [5] 104% | inhibition [6] 1.94% | RAM network inhibition [7] 1.04%

O=C(Nc1nccs1)c1cccc(S(=O)(=O)N2CCOCC2)c1
inactive: growth inhibition [1] -19.2% | growth inhibition [2] -11.8% | viability increase [3] -0.77% | viability [4] 92.8% | viability [5] 92.6% | inhibition [6] 1.83% | RAM network inhibition [7] 1.04%

CCOC(=O)C1=C(C)Nc2nc(C)nn2C1c1cc(OC)ccc1OC (configuration not stated)
inactive: growth inhibition [1] 3.21% | growth inhibition [2] 4.81% | viability increase [3] -1.53% | viability [4] 108% | viability [5] 100% | inhibition [6] -1.1% | RAM network inhibition [7] -0.16%

CCc1nnc(NC(=O)CSc2nc3c(c(=O)n2CC)SC(C)C3)s1 (configuration not stated)
inactive: growth inhibition [1] 3.12% | growth inhibition [2] -4.29% | viability increase [3] -0.18% | viability [4] 99.2% | viability [5] 93.1% | inhibition [6] 3.99% | RAM network inhibition [7] 6.11%

COc1ccc(NC(=O)CN(c2cc(C)cc(C)c2)S(=O)(=O)c2c(C)n[nH]c2C)cc1
inactive: growth inhibition [1] -9.19% | growth inhibition [2] -1.92% | viability increase [3] -2.97% | viability [4] 102% | viability [5] 94.6% | inhibition [6] 0.955% | RAM network inhibition [7] 5.46%

Cc1ccccc1NS(=O)(=O)c1cccc(-c2nnc(-c3ccccc3)o2)c1
inactive: growth inhibition [1] -8.74% | growth inhibition [2] -5.78% | viability increase [3] -0.75% | viability [4] 93.6% | viability [5] 85.7% | inhibition [6] 3.65% | RAM network inhibition [7] 4.08%

Cc1nnc(NC(=O)CSc2cn(Cc3ccccc3)c3ccccc23)s1
inactive: growth inhibition [1] -8.99% | growth inhibition [2] -0.275% | viability increase [3] -2.83% | viability [4] 82.2% | viability [5] 81.2% | inhibition [6] 2.86% | RAM network inhibition [7] 2.77%

O=C(O)CCCC(=O)Nc1ccccc1Br
inactive: growth inhibition [1] 9.25% | growth inhibition [2] 10.5% | viability increase [3] -1.61% | viability [4] 104% | viability [5] 94.8% | inhibition [6] 1.11% | RAM network inhibition [7] 2.11%

CCOC(=O)c1c(NC(C)=O)no[n+]1[O-]
inactive: growth inhibition [1] -14.2% | growth inhibition [2] -12.3% | viability increase [3] -2.24% | viability [4] 104% | viability [5] 97.1% | inhibition [6] 0.795% | RAM network inhibition [7] 5.03%

O=C(CCCc1ccccc1)NCCN1CCOCC1
inactive: growth inhibition [1] -12.1% | growth inhibition [2] -5.57% | viability increase [3] 1.56% | viability [4] 104% | viability [5] 97.9% | inhibition [6] 0.795% | RAM network inhibition [7] 2.4%

CCN1CCN(C(=O)CSCc2nc(-c3ccc(OC)c(OC)c3)oc2C)CC1
inactive: growth inhibition [1] -3.83% | growth inhibition [2] -7.22% | viability increase [3] -1.52% | viability [4] 101% | viability [5] 101% | inhibition [6] 0.475% | RAM network inhibition [7] 1.3%

Nc1nc(-c2ccc3c(c2)CCCC3)cs1
inactive: growth inhibition [1] 2.05% | growth inhibition [2] 29.1% | viability increase [3] -0.58% | viability [4] 86.2% | viability [5] 88.2% | inhibition [6] 0.275% | RAM network inhibition [7] 2.64%

CCOC(=O)N1CCN(C(=O)C(NC(=O)C2CCC(C)CC2)C(C)C)CC1 (configuration not stated)
inactive: growth inhibition [1] 10.9% | growth inhibition [2] 7.68% | viability increase [3] -0.76% | viability [4] 101% | viability [5] 99.9% | inhibition [6] -0.215% | RAM network inhibition [7] -0.98%

Cc1ccc(CCNC(=O)C2CCCN(S(=O)(=O)c3c(C)noc3/C=C/N(C)C)C2)cc1 (configuration not stated)
inactive: growth inhibition [1] -1.76% | growth inhibition [2] 6.26% | viability increase [3] -1.67% | viability [4] 88.1% | viability [5] 74.1% | inhibition [6] 1.85% | RAM network inhibition [7] 1.68%

CCn1c2ccccc2c2nnc(SCN3C(=O)c4ccccc4C3=O)nc21
inactive: growth inhibition [1] -12.1% | growth inhibition [2] -1.02% | viability increase [3] -3.94% | viability [4] 98.5% | viability [5] 100% | inhibition [6] 2.71% | RAM network inhibition [7] 5.66%

CC(=O)Nc1nnc(SCc2cccc(F)c2)s1
inactive: growth inhibition [1] -1.17% | growth inhibition [2] -1.06% | viability increase [3] -0.12% | viability [4] 108% | viability [5] 104% | inhibition [6] 1.99% | RAM network inhibition [7] 4.84%

CCCCC(CC)CNC(=O)CCS(=O)(=O)c1cccc2nsnc12 (configuration not stated)
inactive: growth inhibition [1] -14.8% | growth inhibition [2] -21.5% | viability increase [3] -2.97% | viability [4] 85.7% | viability [5] 91.7% | inhibition [6] 3.19% | RAM network inhibition [7] 4.78%

O=S(=O)(c1cc(Cl)ccc1Cl)N1CCN(Cc2ccc3c(c2)OCO3)CC1
inactive: growth inhibition [1] -18.5% | growth inhibition [2] -8.86% | viability increase [3] 0.21% | viability [4] 94.8% | viability [5] 83.7% | inhibition [6] 0.37% | RAM network inhibition [7] 2.23%

CCOC(=O)Cc1csc(NC(=O)CN(C)S(=O)(=O)c2cccc3cccnc23)n1
inactive: growth inhibition [1] -11.1% | growth inhibition [2] -7.54% | viability increase [3] -4.61% | viability [4] 93.5% | viability [5] 81.7% | inhibition [6] 1.14% | RAM network inhibition [7] 4.44%

O=c1[nH]c2ccccc2n1Cc1ccc(F)cc1
inactive: growth inhibition [1] -5.88% | growth inhibition [2] -4.46% | viability increase [3] 1.93% | viability [4] 96.6% | viability [5] 92.4% | inhibition [6] 1.71% | RAM network inhibition [7] -0.05%

O=C(Cn1cc2c(n1)CCCC2)NC1CCCCCC1
inactive: growth inhibition [1] 4.4% | growth inhibition [2] 2.47% | viability increase [3] -1.14% | viability [4] 99.2% | viability [5] 93.6% | inhibition [6] 0.485% | RAM network inhibition [7] 2.95%

CSc1nnc2c(n1)OC(c1ccc(C(=O)O)cc1)N(C(C)=O)c1ccccc1-2 (configuration not stated)
inactive: growth inhibition [1] -1% | growth inhibition [2] 13.2% | viability increase [3] 0.23% | viability [4] 102% | viability [5] 96.6% | inhibition [6] 1.57% | RAM network inhibition [7] 3.34%

Cc1nc2cc(C(=O)O)ccc2n1-c1ccccc1
inactive: growth inhibition [1] -11.5% | growth inhibition [2] -0.12% | viability increase [3] -2.1% | viability [4] 109% | viability [5] 94.8% | inhibition [6] 1.99% | RAM network inhibition [7] 1.31%

COCCN1C=C(C(=O)OC)C(c2ccc(OC)c(OC)c2)C(C(=O)OC)=C1
inactive: growth inhibition [1] -4.43% | growth inhibition [2] -9.06% | viability increase [3] -0.95% | viability [4] 98% | viability [5] 100% | inhibition [6] 1.43% | RAM network inhibition [7] -0.97%

COc1ccc(C2C(C(=O)Nc3ccccn3)=C(C)Nc3ncnn32)c(OC)c1 (configuration not stated)
inactive: growth inhibition [1] -8.54% | growth inhibition [2] -6.24% | viability increase [3] -1.04% | viability [4] 101% | viability [5] 92.1% | inhibition [6] 2.48% | RAM network inhibition [7] 7.85%

CCOC(=O)c1ccn(-c2nc(-c3ccco3)cc(C(F)(F)F)n2)n1
inactive: growth inhibition [1] -8.11% | growth inhibition [2] 6.16% | viability increase [3] 1.27% | viability [4] 106% | viability [5] 97.8% | inhibition [6] -0.505% | RAM network inhibition [7] 4.89%

Cc1ccnc(N2C(=O)c3ccccc3C2Nc2ccc3c(c2)OCCO3)c1 (configuration not stated)
inactive: growth inhibition [1] -12.4% | growth inhibition [2] 3.42% | viability increase [3] 1.16% | viability [4] 99.7% | viability [5] 90.1% | inhibition [6] 0.135% | RAM network inhibition [7] 3.93%

Cc1ccc(S(=O)(=O)c2nc(S(C)(=O)=O)sc2N(C)C)cc1
inactive: growth inhibition [1] 0.44% | growth inhibition [2] -4.42% | viability increase [3] -5.6% | viability [4] 86% | viability [5] 86.9% | inhibition [6] 0.565% | RAM network inhibition [7] 2.51%

Cc1ccc(OCCCN(C)C)c(Br)c1
inactive: growth inhibition [1] -0.99% | growth inhibition [2] -6.73% | viability increase [3] -1.22% | viability [4] 89.1% | viability [5] 87.7% | inhibition [6] 1.03% | RAM network inhibition [7] 2.05%

Cc1ccc(CCN2CC(C(=O)NCCCN3CCN(C)CC3)CC2=O)cc1 (configuration not stated)
inactive: growth inhibition [1] 1.07% | growth inhibition [2] -3.19% | viability increase [3] -2.38% | viability [4] 75.9% | viability [5] 92.8% | inhibition [6] -0.675% | RAM network inhibition [7] 1.23%
